From ChEMBL document CHEMBL1287802, “Convergent synthesis of fluorescence-labeled probes of Annonaceous acetogenins and visualization of their cell distribution” (Bioorg Med Chem, 2010)

Assays:
Assay type in all cases: functional
[1] = Growth inhibition of human HBC4 cells after 48 hrs by sulforhodamine B assay; conditions: HBC4, 48 h
How it was run: (§1)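 Tested in the JFCR39 panel of 39 human cancer cell lines. Cells were exposed to compound for 48 h, and growth was measured as the change in total cellular protein by sulforhodamine B colorimetry. GI50 (molar concentration for 50% growth inhibition) was calculated by a previously reported method. Fingerprints were plotted as log differences of each line's GI50 from the panel mean.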

[2] = Growth inhibition of human BSY1 cells after 48 hrs by sulforhodamine B assay; conditions: BSY-1, 48 h; how it was run: as §1
[3] = Growth inhibition of human HBC5 cells after 48 hrs by sulforhodamine B assay; conditions: HBC5, 48 h; how it was run: as §1
MCF7 = test: Growth inhibition of human MCF7 cells after 48 hrs by sulforhodamine B assay; conditions: MCF7, 48 h; how it was run: as §1
[4] = Growth inhibition of human MDA-MB-23 cells after 48 hrs by sulforhodamine B assay; conditions: MDA-MB-23, 48 h, read-out: pGI50 (converted); how it was run: as §1
U-251 = test: Growth inhibition of human U251 cells after 48 hrs by sulforhodamine B assay; conditions: U-251, 48 h; how it was run: as §1
SF-268 = test: Growth inhibition of human SF268 cells after 48 hrs by sulforhodamine B assay; conditions: SF-268, 48 h; how it was run: as §1
SF-295 = test: Growth inhibition of human SF295 cells after 48 hrs by sulforhodamine B assay; conditions: SF-295, 48 h; how it was run: as §1
SF-539 = test: Growth inhibition of human SF539 cells after 48 hrs by sulforhodamine B assay; conditions: SF-539, 48 h; how it was run: as §1
SNB-75 = test: Growth inhibition of human SNB75 cells after 48 hrs by sulforhodamine B assay; conditions: SNB-75, 48 h; how it was run: as §1
SNB-78 = test: Growth inhibition of human SNB78 cells after 48 hrs by sulforhodamine B assay; conditions: SNB-78, 48 h; how it was run: as §1
HCC 2998 = test: Growth inhibition of human HCC2998 cells after 48 hrs by sulforhodamine B assay; conditions: HCC 2998, 48 h, read-out: pGI50 (converted); how it was run: as §1
KM12 = test: Growth inhibition of human KM12 cells after 48 hrs by sulforhodamine B assay; conditions: KM12, 48 h; how it was run: as §1
HT-29 = test: Growth inhibition of human HT-29 cells after 48 hrs by sulforhodamine B assay; conditions: HT-29, 48 h; how it was run: as §1
NCI-H23 = test: Growth inhibition of human NCI-H23 cells after 48 hrs by sulforhodamine B assay; conditions: NCI-H23, 48 h; how it was run: as §1
NCI-H226 = test: Growth inhibition of human NCI-H226 cells after 48 hrs by sulforhodamine B assay; conditions: NCI-H226, 48 h; how it was run: as §1
NCI-H522 = test: Growth inhibition of human NCI-H522 cells after 48 hrs by sulforhodamine B assay; conditions: NCI-H522, 48 h; how it was run: as §1
NCI-H460 = test: Growth inhibition of human NCI-H460 cells after 48 hrs by sulforhodamine B assay; conditions: NCI-H460, 48 h; how it was run: as §1
A549 = test: Growth inhibition of human A549 cells after 48 hrs by sulforhodamine B assay; conditions: A549, 48 h; how it was run: as §1
DMS-273 = test: Growth inhibition of human DMS273 cells after 48 hrs by sulforhodamine B assay; conditions: DMS-273, 48 h; how it was run: as §1
DMS-114 = test: Growth inhibition of human DMS114 cells after 48 hrs by sulforhodamine B assay; conditions: DMS-114, 48 h; how it was run: as §1
LOX IMVI = test: Growth inhibition of human LOXIMVI cells after 48 hrs by sulforhodamine B assay; how it was run: as §1
OVCAR-3 = test: Growth inhibition of human OVCAR-3 cells after 48 hrs by sulforhodamine B assay; conditions: OVCAR-3, 48 h; how it was run: as §1
OVCAR-4 = test: Growth inhibition of human OVCAR4 cells after 48 hrs by sulforhodamine B assay; conditions: OVCAR-4, 48 h; how it was run: as §1
OVCAR-5 = test: Growth inhibition of human OVCAR5 cells after 48 hrs by sulforhodamine B assay; conditions: OVCAR-5, 48 h; how it was run: as §1
OVCAR-8 = test: Growth inhibition of human OVCAR8 cells after 48 hrs by sulforhodamine B assay; conditions: OVCAR-8, 48 h; how it was run: as §1
SK-OV-3 = test: Growth inhibition of human SKOV3 cells after 48 hrs by sulforhodamine B assay; conditions: SK-OV-3, 48 h; how it was run: as §1
[5] = Growth inhibition of human RXF631L cells after 48 hrs by sulforhodamine B assay; conditions: RXF 631, 48 h; how it was run: as §1
ACHN = test: Growth inhibition of human ACHN cells after 48 hrs by sulforhodamine B assay; how it was run: as §1
St-4 = test: Growth inhibition of human St-4 cells after 48 hrs by sulforhodamine B assay; conditions: St-4, 48 h; how it was run: as §1
[6] = Growth inhibition of human MKN1 cells after 48 hrs by sulforhodamine B assay; conditions: MKN-1, 48 h; how it was run: as §1
MKN-7 = test: Growth inhibition of human MKN7 cells after 48 hrs by sulforhodamine B assay; conditions: MKN-7, 48 h; how it was run: as §1
MKN-28 = test: Growth inhibition of human MKN28 cells after 48 hrs by sulforhodamine B assay; conditions: MKN-28, 48 h; how it was run: as §1
MKN-45 = test: Growth inhibition of human MKN45 cells after 48 hrs by sulforhodamine B assay; conditions: MKN-45, 48 h; how it was run: as §1
MKN-74 = test: Growth inhibition of human MKN74 cells after 48 hrs by sulforhodamine B assay; conditions: MKN-74, 48 h; how it was run: as §1
DU-145 = test: Growth inhibition of human DU145 cells after 48 hrs by sulforhodamine B assay; conditions: DU-145, 48 h, read-out: pGI50 (converted); how it was run: as §1
PC-3 = test: Growth inhibition of human PC3 cells after 48 hrs by sulforhodamine B assay; conditions: PC-3, 48 h; how it was run: as §1
HCT-15 = test: Growth inhibition of human HCT15 cells after 48 hrs by sulforhodamine B assay; conditions: HCT-15, 48 h; how it was run: as §1
HCT-116 = test: Growth inhibition of human HCT116 cells after 48 hrs by sulforhodamine B assay; conditions: HCT-116, 48 h; how it was run: as §1

GI50 (MCF7): 16.2 µM | GI50 (U-251): 75.9 µM | GI50 (HCC 2998): > 100 µM | GI50 (HT-29): 69.2 µM | GI50 (NCI-H23): 18.6 µM | GI50 (NCI-H226): 22.9 µM | GI50 (NCI-H522): 8.13 µM | GI50 (NCI-H460): 51.3 µM | GI50 (A549): 26.3 µM | GI50 (OVCAR-3): 38.9 µM | GI50 (OVCAR-4): 60.3 µM | GI50 (OVCAR-5): 38.9 µM | GI50 (OVCAR-8): 69.2 µM | GI50 (SK-OV-3): 81.3 µM | GI50 (ACHN): 33.9 µM | GI50 (MKN-7): 0.0525 µM | GI50 (MKN-28): 0.01 µM | GI50 (MKN-45): 43.7 µM | GI50 (MKN-74): 0.191 µM | GI50 (DU-145): > 100 µM | GI50 (PC-3): 29.5 µM | GI50 (HCT-15): 72.4 µM | GI50 (HCT-116): 15.8 µM
SMILES: C[C@H]1C=C(CCCCCCCCCCCC[C@@H](O)[C@H]2CC[C@H]([C@H](O)CCCCCCCCCNc3ccc([N+](=O)[O-])c4nonc34)O2)C(=O)O1
GI50 [1]: 64.6 µM | GI50 [2]: 33.1 µM | GI50 [3]: 21.9 µM | GI50 [4]: > 100 µM | GI50 (SF-268): 89.1 µM | GI50 (SF-295): 7.24 µM | GI50 (SF-539): 33.9 µM | GI50 (SNB-75): 51.3 µM | GI50 (SNB-78): 97.7 µM | GI50 (KM12): 36.3 µM | GI50 (DMS-273): 19.1 µM | GI50 (DMS-114): 0.01 µM | GI50 (LOX IMVI): 10.7 µM | GI50 [5]: 67.6 µM | GI50 (St-4): 33.1 µM | GI50 [6]: 21.4 µM
